Data: publication PMC4433875 (European journal of medicinal chemistry, 2015)

Assays:
[1] = system: most tested cancer cell lines; settings: read-out: IC50 values for most tested cancer cell lines; original IBR2; cited from earlier work
[2] = system: triple-negative human breast cancer cell line MDA-MB-468; test: XTT cell killing assay, MDA-MB-468; type: cell-based; settings: growth inhibition
Method in brief: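 MDA-MB-468 cells were grown in low-glucose DMEM with 10% FBS and 1% penicillin-streptomycin and plated one day before dosing. They received a four-day drug treatment, with the XTT proliferation kit read on day 6 after drug addition. Triplicate sets were compiled to give dose-dependent cytotoxicity.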

RAD51 = target: T1, RAD51 (Homo sapiens, UniProt Q06609); test: Multimer formation assay; type: biochemical; settings: RAD51:IBR120 1:10 molar ratio, vs DMSO
T1 sequence (Q06609 1-339): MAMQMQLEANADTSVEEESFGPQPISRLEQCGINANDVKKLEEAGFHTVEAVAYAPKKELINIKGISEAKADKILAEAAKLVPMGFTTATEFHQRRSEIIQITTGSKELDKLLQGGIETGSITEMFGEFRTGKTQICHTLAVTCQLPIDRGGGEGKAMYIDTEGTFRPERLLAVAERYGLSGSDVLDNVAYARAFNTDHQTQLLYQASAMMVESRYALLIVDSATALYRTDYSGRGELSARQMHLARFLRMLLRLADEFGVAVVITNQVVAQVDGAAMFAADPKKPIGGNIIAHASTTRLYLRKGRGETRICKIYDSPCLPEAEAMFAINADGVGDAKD
Method in brief: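 RAD51 (3.2 µg) was incubated with test compound (1:10 molar ratio) for 15 min at 37°C. Buffer was added (50mM triethanolamine-HCl pH7.5, 0.5mM Mg(OAc)2, 1mM DTT, 2mM ATP, 100 µg/ml BSA) and incubation continued 15 min. The mixture was run on a Superdex 200 gel filtration column equilibrated in the same buffer. Fractions were dot-blotted on PVDF and probed with anti-RAD51 mAb 14B4.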

[3] = system: HeLa cells stably expressing DR-GFP; test: I-SceI inducible gene conversion; type: cell-based, human; settings: 10 or 20 µM, 24 hours, flow cytometry
Method in brief: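 HeLa cells carrying stably integrated DR-GFP, selected with 2 µg/mL puromycin, were transfected with the I-SceI expression vector pCBASce for 24 h to induce DSBs. Cells were then exposed to DMSO or 10 or 20 µM test compound for another 24 h, trypsinized and analysed by flow cytometry for the percentage of GFP-positive cells. Three independent experiments, means±SD.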

[4] = system: panel of cancer cell lines; test: XTT assay, panel of cancer cell lines; type: cell-based, human

In the case of `O=S(=O)(Cc1ccccc1)N1C=Cc2ccccc2C1c1c[nH]c2ccccc12` (centres unmarked) [IBR2], the IC50 [1] is given as 12 to 20 µM.
For `O=S(=O)(Cc1ccccc1)N1CC=Cc2ccccc2[C@@H]1c1c[nH]c2ccccc12` [IBR115], the “change of activity on increasing the central ring size from six to seven” value [2] was “minimal change of activity”.
For `O=S(=O)(Cc1ccccc1)N1CCc2ccccc2[C@@H]1c1n[nH]c2ccccc12` [IBR117, (R)-1-(1H-Indazol-3-yl)-2-phenylmethanesulfonyl-1,2,3,4-tetrahydro-isoquinoline], the “fold increase in activity compared to parental compound IBR2” value [2] was 1.6~2.4 fold.
In the case of `O=S(=O)(Cc1ccccc1)N1Cc2ccccc2[C@@H]1c1c[nH]c2ccccc12` [IBR120, (R)-3-(2-(benzylsulfonyl)isoindolin-1-yl)-1H-indole], the “RAD51 multimerization (gel filtration elution profile)” value (RAD51) is reported as “can inhibit RAD51 multimerization”, the “HR frequency (GFP positive population)” value [3] is reported as “significantly reduced” and the IC50 ([4]; Homo sapiens, read-out: IC50 values in most tested cancer cell lines) is reported as 3 to 5 µM. For the same compound, the “difference between the IC50 values in normal and cancer cells” value ([4]; normal MCF10A vs cancer cell lines) was “Approximately 10 fold”.
In the case of `O=S(=O)(Cc1ccccc1)N1CC=Cc2ccccc2[C@H]1c1c[nH]c2ccccc12` [IBR116], the “change of activity on increasing the central ring size from six to seven” value [2] is reported as “almost complete loss of function”.
